Measurements: ChEMBL document CHEMBL5329172, “Chloroacetamide fragment library screening identifies new scaffolds for covalent inhibition of the TEAD·YAP1 interaction” (RSC Med Chem, 2023)
Active and inactive are the calls of the source. The rule behind the calls is not given here.

Assays:
[1] = (§1) Inhibition of GST-tagged TEAD4 C367S mutant (unknown origin) expressed in Escherichia coli BL21 (DE3) cells/FAM-labelled YAP1 (60 to 99 residues)(unknown origin) protein-protein interaction preincubated for 24 hrs at 4 degree C with TEAD4 C367S mutant followed by fluorescent labelled YAP1 addition by fluorescence polarization assay; set-up: species or system Homo sapiens
How it was run: (§2)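 FP: 64 nM TEAD4, TEAD4C367S, TEAD2 or TEAD3, or 250 nM TEAD1, was preincubated with compound for 24 h at 4 °C in PBS with 0.01% Triton X-100. FAM-YAP1 60–99 peptide (disulfide-crosslinked) was then added at 16 nM final. Polarization was read at ex 485/em 535 nm. Percent inhibition was taken relative to no-compound and no-protein controls. The single-point primary screen used 50 μM.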

[2] = target: T1, YAP1-TEAD4 (Homo sapiens) (UniProt P46937+Q15561); test: (§3) Inhibition of GST-tagged TEAD4 (217 to 434 residues) (unknown origin) expressed in Escherichia coli BL21 (DE3) cells/FAM-labelled YAP1 (60 to 99 residues)(unknown origin) protein-protein interaction assessed as maximum inhibition at 50 uM preincubated for 24 hrs at 4 degree C with TEAD4 followed by fluorescent labelled YAP1 addition by fluorescence polarization assay; how it was run: as §2
YAP1-TEAD4 [3] = target: T2, YAP1-TEAD4 (Homo sapiens, UniProt Q15561); test: (§4) Inhibition of GST-tagged TEAD4 (217 to 434 residues) (unknown origin) expressed in Escherichia coli BL21 (DE3) cells/FAM-labelled YAP1 (60 to 99 residues)(unknown origin) protein-protein interaction preincubated for 24 hrs at 4 degree C with TEAD4 followed by fluorescent labelled YAP1 addition by fluorescence polarization assay; how it was run: as §2
T2 sequence (P46937 whole entry, the tested form may be a part): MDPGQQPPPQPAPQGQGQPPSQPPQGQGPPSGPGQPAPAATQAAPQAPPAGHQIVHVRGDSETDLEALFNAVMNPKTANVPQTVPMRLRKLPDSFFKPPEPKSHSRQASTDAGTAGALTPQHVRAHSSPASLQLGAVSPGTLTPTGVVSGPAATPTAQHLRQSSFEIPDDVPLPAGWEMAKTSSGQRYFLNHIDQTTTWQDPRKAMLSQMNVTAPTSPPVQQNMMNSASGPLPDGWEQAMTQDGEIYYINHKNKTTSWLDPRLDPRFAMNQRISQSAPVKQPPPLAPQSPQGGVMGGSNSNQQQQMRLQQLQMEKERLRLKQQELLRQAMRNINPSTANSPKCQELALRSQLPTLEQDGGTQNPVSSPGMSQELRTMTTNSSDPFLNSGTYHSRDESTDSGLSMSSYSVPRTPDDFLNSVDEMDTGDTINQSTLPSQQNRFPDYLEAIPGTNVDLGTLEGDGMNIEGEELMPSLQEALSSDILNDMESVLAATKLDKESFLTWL
T2 sequence (Q15561 whole entry, the tested form may be a part): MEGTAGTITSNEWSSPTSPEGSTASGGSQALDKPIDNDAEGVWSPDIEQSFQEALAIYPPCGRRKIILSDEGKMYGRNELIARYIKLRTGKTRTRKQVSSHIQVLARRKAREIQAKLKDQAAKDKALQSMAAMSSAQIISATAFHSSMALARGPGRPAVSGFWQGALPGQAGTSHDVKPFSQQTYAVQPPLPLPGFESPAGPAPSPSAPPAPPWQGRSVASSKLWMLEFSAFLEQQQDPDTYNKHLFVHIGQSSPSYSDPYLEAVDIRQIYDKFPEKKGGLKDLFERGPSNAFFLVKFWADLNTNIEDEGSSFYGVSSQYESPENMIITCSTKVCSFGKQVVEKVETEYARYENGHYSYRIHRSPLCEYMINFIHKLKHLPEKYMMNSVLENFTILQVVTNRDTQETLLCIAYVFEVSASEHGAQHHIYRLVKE

S2 = test: Inhibition of uPAR (unknown origin) expressed in S2 cells/FAM-labelled alpha-helical peptide AE-147 (unknown origin) protein-protein interaction preincubated for 24 hrs at 4 degree C with uPAR followed by fluorescent labelled AE-147 addition by fluorescence polarization assay; settings: Homo sapiens
How it was run: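 Counter-screen FP: 250 nM uPAR lacking the GPI anchor (from S2 cells) was preincubated with compound for 24 h at 4 °C in PBS with 0.01% Triton X-100. AE-147-FAM peptide was then added at 100 nM final and polarization read at ex 485/em 535 nm.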

[4] = target: T1, YAP1-TEAD4 (Homo sapiens); test: as §3, with “assessed” for “assessed as”, “inhibition” for “inhibition at 50 uM”, “48” for “24”
How it was run: (§5)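 Time-course FP: 64 nM TEAD4 was preincubated with varying compound concentrations for 0.5, 6, 24 or 48 h at 4 °C in PBS with 0.01% Triton X-100. 16 nM FAM-YAP1 60–99 peptide was then added and polarization read at 485/535 nm, n = 2. Inhibition was taken relative to no-compound and no-protein controls.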

YAP1-TEAD4 [5] = target: T2, YAP1-TEAD4; test: (§6) Covalent inhibition of GST-tagged TEAD4 (217 to 434 residues) (unknown origin) expressed in Escherichia coli BL21 (DE3) cells/FAM-labelled YAP1 (60 to 99 residues)(unknown origin) protein-protein interaction assessed as protein-compound adduct formation by measuring inhibition constant at 100 uM incubated for 0.5 to 6 hrs at 4 degree C followed by mass spectrometry analysis
How it was run: (§7)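 Kinetics by MS: 2.5 μM TEAD4 was incubated at 4 °C with 3.1–100 μM compound. Aliquots were quenched with 0.1 M formic acid at set times from 0.5 h upward and analysed by whole-protein MS. Adduct relative to unreacted protein was fit to 100×(1−e^(−kobs·t)) to give kobs. kobs versus concentration was fit hyperbolically for kinact and KI, or linearly for kinact/KI where no plateau was reached.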

[6] = target: T3, TEAD3-YAP1 (Homo sapiens) (UniProt P46937+Q99594); test: as §4, with “TEAD3 (210” for “GST-tagged TEAD4 (217”, “427” for “434”, “compound” for “TEAD4”; how it was run: as §2
T3 sequence (P46937 whole entry, looked up): as the sequence (P46937 whole entry, the tested form may be a part) above
T3 sequence (Q99594 whole entry, looked up): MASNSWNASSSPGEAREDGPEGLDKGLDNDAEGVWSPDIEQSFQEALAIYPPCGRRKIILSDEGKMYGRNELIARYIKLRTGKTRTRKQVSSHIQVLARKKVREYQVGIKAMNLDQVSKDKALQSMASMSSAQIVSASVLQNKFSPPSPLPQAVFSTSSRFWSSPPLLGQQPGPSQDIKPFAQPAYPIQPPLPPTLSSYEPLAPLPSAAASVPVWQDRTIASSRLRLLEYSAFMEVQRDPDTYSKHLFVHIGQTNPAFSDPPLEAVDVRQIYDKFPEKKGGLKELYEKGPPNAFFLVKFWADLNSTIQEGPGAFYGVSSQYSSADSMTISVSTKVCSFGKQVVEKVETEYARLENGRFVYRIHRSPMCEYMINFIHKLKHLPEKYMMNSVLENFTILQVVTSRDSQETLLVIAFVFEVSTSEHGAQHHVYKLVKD

[7] = target: T4, Transcriptional coactivator YAP1/Transcriptional enhancer factor TEF-1 (Homo sapiens) (UniProt P46937+P28347); test: as §6, with “TEAD1 (209” for “GST-tagged TEAD4 (217”, “426” for “434”, “formation” for “formation by measuring inhibition constant”, “24” for “0.5 to 6”
T4 sequence (P28347 whole entry, looked up): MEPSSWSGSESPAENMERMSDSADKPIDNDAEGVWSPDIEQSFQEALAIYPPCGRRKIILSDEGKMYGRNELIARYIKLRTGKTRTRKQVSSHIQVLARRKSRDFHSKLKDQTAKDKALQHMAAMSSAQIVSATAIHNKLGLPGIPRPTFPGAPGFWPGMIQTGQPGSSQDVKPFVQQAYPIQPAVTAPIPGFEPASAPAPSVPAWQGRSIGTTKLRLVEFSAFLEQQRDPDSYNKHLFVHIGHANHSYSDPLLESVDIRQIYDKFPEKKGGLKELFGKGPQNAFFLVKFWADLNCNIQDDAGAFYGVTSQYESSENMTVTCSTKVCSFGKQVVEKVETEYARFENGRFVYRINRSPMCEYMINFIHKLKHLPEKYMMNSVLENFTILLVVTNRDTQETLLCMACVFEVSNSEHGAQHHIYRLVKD
T4 sequence (P46937 whole entry, looked up): as the sequence (P46937 whole entry, the tested form may be a part) above
How it was run: (§8)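 Intact-protein MS: 2.5 μM protein (TEAD4 217–434 with GST cleaved, TEAD4C367S, TEAD1 209–426, TEAD2 217–447 or TEAD3 210–427) incubated with 100 μM compound in PBS for 24 h at 4 °C. Samples were centrifuged to remove precipitate, desalted on a C3 reverse-phase column with a water/acetonitrile 0.1% formic acid gradient, and masses were read by Q-TOF. Adduct peaks were reported as percent.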

YAP1-TEAD4 [8] = target: T2, YAP1-TEAD4; test: as §4, with “6” for “24”; how it was run: as §5
[9] = target: T1, YAP1-TEAD4 (Homo sapiens); test: as §6, with “formation” for “formation by measuring inhibition constant”, “24” for “0.5 to 6”; how it was run: as §8
[10] = target: T4, Transcriptional coactivator YAP1/Transcriptional enhancer factor TEF-1 (Homo sapiens); test: as §4, with “TEAD1 (209” for “GST-tagged TEAD4 (217”, “426” for “434”, “compound” for “TEAD4”; how it was run: as §2
[11] = target: T1, YAP1-TEAD4 (Homo sapiens); test: as §6, with “second order rate constant, kinact/ki ratio” for “measuring inhibition constant”; settings: time 0.5-6 hrs; how it was run: as §7
[12] = target: T1, YAP1-TEAD4 (Homo sapiens); test: as §3, with “assessed” for “assessed as”, “inhibition” for “inhibition at 50 uM”, “6” for “24”; how it was run: as §5
Homo sapiens [13] = organism: Homo sapiens; test: as §1; how it was run: as §2
YAP1-TEAD4 [14] = target: T2, YAP1-TEAD4; test: as §4, with “48” for “24”; how it was run: as §5
[15] = target: T1, YAP1-TEAD4 (Homo sapiens); test: as §6, with “reaction half life” for “inhibition constant”; settings: time 0.5-6 hrs; how it was run: as §7
[16] = target: T5, TEAD2-YAP1 (Homo sapiens) (UniProt P46937+Q15562); test: as §4, with “TEAD2” for “GST-tagged TEAD4”, “447” for “434”, “compound” for “TEAD4”; how it was run: as §2
T5 sequence (P46937 whole entry, looked up): as the sequence (P46937 whole entry, the tested form may be a part) above
T5 sequence (Q15562 whole entry, looked up): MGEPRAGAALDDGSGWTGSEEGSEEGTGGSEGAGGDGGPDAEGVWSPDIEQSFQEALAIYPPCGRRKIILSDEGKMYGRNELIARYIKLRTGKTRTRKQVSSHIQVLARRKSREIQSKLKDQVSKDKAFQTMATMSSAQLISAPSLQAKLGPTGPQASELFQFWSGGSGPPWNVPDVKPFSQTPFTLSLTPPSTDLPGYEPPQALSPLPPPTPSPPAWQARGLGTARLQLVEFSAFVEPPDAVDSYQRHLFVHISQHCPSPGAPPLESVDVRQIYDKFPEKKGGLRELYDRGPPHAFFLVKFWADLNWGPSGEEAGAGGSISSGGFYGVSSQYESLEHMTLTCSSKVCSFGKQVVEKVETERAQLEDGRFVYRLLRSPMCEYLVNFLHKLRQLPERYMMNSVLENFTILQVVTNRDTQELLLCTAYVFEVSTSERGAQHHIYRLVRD

[17] = target: T5, TEAD2-YAP1 (Homo sapiens); test: as §6, with “TEAD2” for “GST-tagged TEAD4”, “447” for “434”, “formation” for “formation by measuring inhibition constant”, “24” for “0.5 to 6”; how it was run: as §8
[18] = target: T1, YAP1-TEAD4 (Homo sapiens); test: as §3, with “assessed” for “assessed as”, “inhibition” for “inhibition at 50 uM”, “0.5” for “24”; how it was run: as §5
Homo sapiens [19] = organism: Homo sapiens; test: Covalent inhibition of GST-tagged TEAD4 C367S mutant (unknown origin) expressed in Escherichia coli BL21 (DE3)/FAM-labelled YAP1 (60 to 99 residues)(unknown origin) protein-protein interaction assessed as protein-compound adduct formation at 100 uM incubated for 24 hrs at 4 degree C followed by mass spectrometry analysis; how it was run: as §8
[20] = target: T5, TEAD2-YAP1 (Homo sapiens); test: as §3, with “TEAD2” for “GST-tagged TEAD4”, “447” for “434”, “compound” for “TEAD4”; how it was run: as §2
YAP1-TEAD4 [21] = target: T2, YAP1-TEAD4; test: as §4, with “0.5” for “24”; how it was run: as §5
[22] = target: T1, YAP1-TEAD4 (Homo sapiens); test: (§9) Covalent inhibition of GST-tagged TEAD4 (217 to 434 residues) (unknown origin) expressed in Escherichia coli BL21 (DE3) cells/FAM-labelled YAP1 (60 to 99 residues)(unknown origin) protein-protein interaction assessed as second protein-compound adduct formation at 100 uM incubated for 24 hrs at 4 degree C followed by mass spectrometry analysis; how it was run: as §8
TEAD2-YAP1 = TEAD2-YAP1 (Homo sapiens, UniProt Q15562); test: as §4, with “TEAD2” for “GST-tagged TEAD4”, “447” for “434”, “compound” for “TEAD4”; how it was run: as §2
Sequence of TEAD2-YAP1 (P46937 whole entry): as the sequence (P46937 whole entry, the tested form may be a part) above
Sequence of TEAD2-YAP1 (Q15562 whole entry): as the sequence (Q15562 whole entry, looked up) above

[23] = target: Transcriptional coactivator YAP1/Transcriptional enhancer factor TEF-1 (Homo sapiens, UniProt P28347); test: as §4, with “TEAD1 (209” for “GST-tagged TEAD4 (217”, “426” for “434”, “compound” for “TEAD4”; how it was run: as §2
Sequence of Transcriptional coactivator YAP1/Transcriptional enhancer factor TEF-1 (P46937 whole entry): as the sequence (P46937 whole entry, the tested form may be a part) above
Sequence of Transcriptional coactivator YAP1/Transcriptional enhancer factor TEF-1 (P28347 whole entry): as the sequence (P28347 whole entry, looked up) above

[24] = target: T3, TEAD3-YAP1 (Homo sapiens); test: as §9, with “TEAD3 (210” for “GST-tagged TEAD4 (217”, “427” for “434”, “as” for “as second”; how it was run: as §8
[25] = target: T1, YAP1-TEAD4 (Homo sapiens); test: as §9, with “additional” for “second”; how it was run: as §8
[26] = target: T4, Transcriptional coactivator YAP1/Transcriptional enhancer factor TEF-1 (Homo sapiens); test: as §3, with “TEAD1 (209” for “GST-tagged TEAD4 (217”, “426” for “434”, “compound” for “TEAD4”; how it was run: as §2

Imax [2] | IC50 (YAP1-TEAD4 [3]) | Imax [4] | Ki (YAP1-TEAD4 [5]) | inhibition [6] | inhibition [7] | IC50 (YAP1-TEAD4 [8]) | percent protein-compound adduct formation [9] | inhibition [10] | Ratio [11] | Imax [12] | IC50 (YAP1-TEAD4 [14]) | T1/2 [15] | inhibition (Homo sapiens [19]) | Imax [20] | IC50 (YAP1-TEAD4 [21]) | percent second protein-compound adduct [22] | IC50 (TEAD2-YAP1) | SMILES | inhibition (S2) | inhibition (Homo sapiens [13]) | further results
100% | 20.7 µM | – | – | – | – | – | – | – | – | – | – | – | – | – | – | – | – | COc1ccccc1CN(C(=O)CCl)C(C(=O)NC1CCCCC1)c1ccncc1 (stereo unspecified) | inactive | – | IC50 [1]: 27.9 µM
41% | 22.8 µM | 33% | 94 µM | inactive | Active | 38.1 µM | 100% | inactive | 28.1 M⁻¹ s⁻¹ | 33% | 4.7 µM | 0.1 h | – | – | – | – | – | O=C(Nc1ccccc1)C1CCN(C(=O)CCl)CC1 | inactive | inactive | inhibition [16]: inactive
40% | 2.2 µM | 35% | – | inactive | Active | 5.9 µM | 85% | inactive | 13.5 M⁻¹ s⁻¹ | 35% | 1.4 µM | – | inactive | 29% | 18.1 µM | 15% | 2.3 µM | Cc1ccc(C2=NN(C(=O)CCl)C(c3ccco3)C2)cc1 (stereo unspecified) | inactive | inactive | inhibition [17]: Active; Imax [18]: 35%
35% | 1.4 µM | – | – | inactive | Active | – | – | – | 1.6 M⁻¹ s⁻¹ | – | – | – | inactive | – | – | – | 86.7 µM | O=C(CCl)NCCSc1ccc(Cl)cc1 | – | – | IC50 [23]: 182 µM
48% | 3.3 µM | 53% | 37.7 µM | inactive | Active | 10.2 µM | 78% | inactive | 8.3 M⁻¹ s⁻¹ | 53% | 2.6 µM | 0.6 h | inactive | 35% | 23.6 µM | 15% | 3.1 µM | COc1cccc(C2CC(Cc3cccs3)=NN2C(=O)CCl)c1OC (stereo unspecified) | inactive | inactive | inhibition [17]: Active; Imax [18]: 53%; inhibition [24]: Active
31% | 1.4 µM | 37% | 17.3 µM | inactive | Active | 4.6 µM | 55% | inactive | 5.1 M⁻¹ s⁻¹ | 37% | 0.9 µM | 2.2 h | inactive | – | 9.7 µM | 18% | – | O=C(NCCc1ccccc1)C(c1cccs1)N(C(=O)CCl)c1cccc(Cl)c1 (stereo unspecified) | inactive | inactive | percent protein-compound adduct formation [25]: 17%; Imax [18]: 37%; inhibition [16]: inactive
37% | 4.2 µM | 38% | 45.8 µM | inactive | Active | 54.5 µM | 46% | inactive | 1.3 M⁻¹ s⁻¹ | 38% | 5.3 µM | 3.3 h | inactive | 22% | – | 11% | 22 µM | CCS(=O)(=O)Oc1ccc(CN(Cc2ccc(F)cc2)C(=O)CCl)cc1 | inactive | inactive | percent protein-compound adduct formation [25]: 20%
35% | 0.9 µM | – | – | inactive | 100% | – | – | – | 0.3 M⁻¹ s⁻¹ | – | – | – | inactive | – | 40 µM | – | 254 µM | NC(=O)c1oc2ccccc2c1NC(=O)CCl | – | – | Imax [26]: 31%; IC50 [23]: 3 µM
44% | 11.1 µM | 45% | – | inactive | Active | 56.3 µM | 100% | – | 2.4 M⁻¹ s⁻¹ | 45% | 19.4 µM | – | – | 14% | – | – | 46.5 µM | CCOc1ccc(S(=O)(=O)N2CCN(C(=O)CCl)CC2)cc1 | inactive | inactive | –
